Results reported in publication PMC3332339 (European Journal of Clinical Pharmacology, 2012).
Marks after values point to notes of the source that are not given here. Blank lines part the entries; values can stand above or below the compound they belong to.

Tests used:
[1] = test system: factor Xa inhibition and thrombin inhibition; assay: Prothrombinase-induced clotting time; type: in vivo, human; settings: for PiCT AUEC0–48, ratio of adjusted test/reference gMean (90% CI) / PiCT ERmax, ratio of adjusted test/reference gMean (90% CI): after enoxaparin vs alone
Method in brief: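 Healthy-adult crossover: oral prodrug 220 mg alone, or 24 h after 3 daily s.c. LMWH 40 mg doses. Platelet-poor plasma incubated with phospholipid/Russell's viper venom activator, 3 min at 37°C; factor Xa added, recalcified with reagent containing 25 mM CaCl2, clotting time read. Daily 142 ng/mL quality-control standard run at start, middle and end. AUEC0–48 and ERmax versus baseline; geometric mean ratios with 90% CI.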

[2] = test system: intrinsic pathway of the coagulation cascade; assay: Activated partial thromboplastin time; type: in vivo, human; settings: for aPTT AUEC0–48, gMean / aPTT ERmax, gMean / aPTT Ebase (baseline effect), gMean: n = 23
Method in brief: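 Crossover in healthy adults (18–55 y) with 5-day washout: oral thrombin-inhibitor prodrug 220 mg alone, or 24 h after 3 daily s.c. LMWH 40 mg doses. Plasma sampled over 48 h. Equal volumes of plasma and kaolin–cephalin reagent, 3 min at 37°C with stirring, recalcified with 0.025 M CaCl2, then time to fibrin clot on a coagulometer. Geometric mean test/reference ratios with 90% CI.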

[3] = test system: thrombin (meizothrombin generated from prothrombin by ecarin); assay: Ecarin clotting time; type: in vivo, human
[4] = test system: human α-thrombin; assay: Diluted thrombin time; type: in vivo; settings: for dTT (HEMOCLOT) AUEC0–48, gMean / dTT (HEMOCLOT) ERmax, gMean / dTT (HEMOCLOT) Ebase (baseline effect), gMean: n = 23
Method in brief: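 Healthy-adult crossover (oral prodrug 220 mg alone or after 3 days of s.c. LMWH 40 mg), plasma sampled over 48 h. Plasma diluted in 0.9% NaCl, mixed with normal pooled human plasma, 2 min at 37°C; clotting started with a fixed amount of purified human α-thrombin and time to clot recorded in seconds. Quantitative range 50–500 ng/mL. AUEC0–48 and ERmax; geometric mean ratios with 90% CI.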

[5] = Safety and tolerability; type: in vivo, human; settings: for Tolerability (global assessment): Phase I, healthy subjects
Method in brief: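 Open-label single-center crossover in healthy men and women: oral prodrug 220 mg alone, or after 3 daily s.c. LMWH 40 mg doses. Assessed by adverse events, physical examination, blood pressure, pulse, 12-lead ECG, hematology, clinical chemistry, urinalysis, local tolerability and investigator global assessment. Follow-up on days 1–3, with end-of-study examination within 7 days.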

[6] = Dabigatran plasma pharmacokinetics; type: in vivo, human; settings: for AUC(0-inf) / Cmax: both, human, plasma
Method in brief: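 Crossover in healthy adults: 220 mg oral prodrug alone, or 24 h after 3 daily s.c. LMWH 40 mg doses, with 5-day washout. Plasma taken to 48 h post-dose. Free drug: plasma buffered with 0.2 M ammonium formate pH 3.5 plus [13C6] internal standard. Total drug: alkaline cleavage with NaOH, 2 h at 37°C, then HCl. Validated HPLC-MS/MS, calibrated 1.00–400 ng/mL. Geometric mean ratios with 90% CI.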

[7] = pharmacologically equipotent glucuronide; cited from earlier work
[8] = test system: factor Xa/IIa; settings: cited from earlier work
[9] = dabigatran etexilate 220 mg after enoxaparin, n = 21
[10] = dabigatran etexilate 220 mg alone, n = 23
[11] = dabigatran etexilate dosed 24 h after enoxaparin
[12] = dabigatran etexilate 220 mg after enoxaparin
[13] = dabigatran etexilate 220 mg alone
[14] = dabigatran etexilate 220 mg after enoxaparin, n = 23
[15] = dabigatran etexilate 220 mg after enoxaparin vs alone, adjusted gMean ratio
[16] = enoxaparin pre-treatment before dabigatran etexilate 220 mg

Compound: CCCCCCOC(=O)NC(=N)c1ccc(NCc2nc3cc(C(=O)N(CCC(=O)OCC)c4ccccn4)ccc3n2C)cc1 [Dabigatran etexilate]
- PiCT AUEC0–48, ratio of adjusted test/reference gMean (90% CI) [1]: 163.7 (114.3–234.3) %
- PiCT ERmax, ratio of adjusted test/reference gMean (90% CI) [1]: 115.2 (101.8–130.4) %
- PiCT AUEC0–48, ratio of adjusted test/reference gMean (90% CI) ([1]; listed as dabigatran etexilate): 163.7%
- PiCT ERmax, ratio of adjusted test/reference gMean (90% CI) ([1]; listed as dabigatran etexilate): 115.2%
- PiCT AUEC0–48, gMean [1, 9]: 23.8^c h
- PiCT ERmax (maximum effect ratio to baseline), gMean [1, 9]: 2.92^c
- PiCT Ebase (baseline effect), gMean [1, 9]: 34.7^c s
- PiCT AUEC0–48, gMean [1, 10]: 14.6 h
- PiCT ERmax (maximum effect ratio to baseline), gMean [1, 10]: 2.53
- PiCT Ebase (baseline effect), gMean [1, 10]: 28.4 s
- Increase of PiCT ERmax compared with dabigatran etexilate alone [1, 11]: approximately 15%
- PiCT time to peak ([1]; similar in both treatment regimens (alone and 24 h after enoxaparin)): 3 h
- aPTT AUEC0–48, ratio of adjusted test/reference gMean (90% CI) ([2]; after enoxaparin vs alone): 114.2 (75.1–173.5) %
- aPTT ERmax, ratio of adjusted test/reference gMean (90% CI) ([2]; after enoxaparin vs alone): 84.9 (70.3–102.5) %
- aPTT AUEC0–48, gMean [2, 12]: 6.56 h
- aPTT ERmax, gMean [2, 12]: 2.07
- aPTT Ebase (baseline effect), gMean [2, 12]: 39.3 s
- aPTT AUEC0–48, gMean [2, 13]: 5.65 h
- aPTT ERmax, gMean [2, 13]: 2.40
- aPTT Ebase (baseline effect), gMean [2, 13]: 39.1 s
- ECT AUEC0–48, ratio of adjusted test/reference gMean (90% CI) ([3]; after enoxaparin vs alone): 99.2 (67.8–145.0) %
- ECT ERmax, ratio of adjusted test/reference gMean (90% CI) ([3]; after enoxaparin vs alone): 91.0 (80.0–103.5) %
- ECT Ebase (baseline effect), gMean ([3]; dabigatran etexilate 220 mg after enoxaparin, n = 22): 32.6^d s
- ECT AUEC0–48, gMean [3, 14]: 7.30 h
- ECT ERmax, gMean [3, 14]: 2.05
- ECT AUEC0–48, gMean [3, 10]: 7.28 h
- ECT ERmax, gMean [3, 10]: 2.25
- ECT Ebase (baseline effect), gMean [3, 10]: 33.1 s
- dTT (HEMOCLOT) AUEC0–48, ratio of adjusted test/reference gMean (90% CI) ([4]; after enoxaparin vs alone): 88.4 (66.8–116.9) %
- dTT (HEMOCLOT) ERmax, ratio of adjusted test/reference gMean (90% CI) ([4]; after enoxaparin vs alone): 95.0 (87.4–103.2) %
- dTT (HEMOCLOT) AUEC0–48, gMean [4, 12]: 3.61 h
- dTT (HEMOCLOT) ERmax, gMean [4, 12]: 1.55
- dTT (HEMOCLOT) Ebase (baseline effect), gMean [4, 12]: 31.0 s
- dTT (HEMOCLOT) AUEC0–48, gMean [4, 13]: 4.01 h
- dTT (HEMOCLOT) ERmax, gMean [4, 13]: 1.64
- dTT (HEMOCLOT) Ebase (baseline effect), gMean [4, 13]: 31.7 s
- Tolerability (global assessment) [5]: well tolerated

- Ratio of free to total dabigatran gMean AUC0-∞ ([6]; after enoxaparin): 0.765
- AUC(0-inf) ([6]; oral): 592 ng·h/mL
- Cmax ([6]; oral): 78.4 ng/mL
- AUC(0-inf) ([6]; po, 220 mg): 700 ng·h/mL
- Cmax ([6]; po, 220 mg): 90.7 ng/mL
- Ratio of free to total dabigatran gMean AUC0-∞ ([6]; dabigatran alone): 0.760
- AUC0-∞, ratio test/reference [6, 15]: 85%
- Cmax, ratio test/reference [6, 15]: 86%
Compound: [H]/N=C(/N)c1ccc(NCc2nc3cc(C(=O)N(CCC(=O)O)c4ccccn4)ccc3n2C)cc1 [dabigatran]
- Increase of PiCT AUEC0–48 compared with dabigatran etexilate alone [1, 11]: 64%
- Increase of PiCT ERmax compared with dabigatran etexilate alone [1, 11]: ~15%
- Subjects with adverse events by actual treatment at onset ([5]; treatment at onset: dabigatran (three subjects of 23)): 13.0%
- Subjects with adverse events by actual treatment at onset ([5]; treatment at onset: enoxaparin + dabigatran (three subjects of 23)): 13.0%
- Glucuronide share of total dabigatran exposure in plasma [7]: approximately 20%

Compound: enoxaparin
- Effect of enoxaparin on ECT [3, 16]: not meaningfully affected
- Effect of enoxaparin on dTT [4, 16]: not meaningfully affected
- Tolerability (global assessment) [5]: well tolerated
- Subjects with adverse events by actual treatment at onset ([5]; treatment at onset: enoxaparin (four subjects of 23)): 17.4%
- Mean anti-factor Xa/IIa ratio [8]: 14.0 ± 3.1
